Only some compounds are listed: those with a hit (about 2.9% of all), similar ones and a draw of the others.
TRPC4 agonist – activators of mouse TRPC4 channel; Q9QUQ5; HEK293 TRPC4beta/mu-opioid, Fluo4 calcium fluorescence; hits give high values; 0.49% of 310,000 active; B-score at 10 µM; AID 2237;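 active means B-score above 5 SD of library B-scores, and initial fluorescence ratio not above library mean plus 5 SD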;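 further: positive B-score marks a calcium rise read as TRPC4 activation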
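System: HEK293 cells stably co-expressing mouse TRPC4beta and mu-opioid receptor; Schedule: Fluo4 dye loading 45 min at room temperature, 110 s recording; Detection: Fluo4 fluorescence, kinetic; Evaluation: B-scored integrated calcium fluorescence ratio; Controls: buffer (low) and maximal DAMGO (high).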
TRPC6 inhibitor – blocks the mouse TRPC6 cation channel; Q61143; HEK293-TRPC6, membrane potential dye, ACh-evoked depolarization; hits give low values; B-score at 10 µM; 1.1% of 310,000 active;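 active means B-score under library mean minus 3 SD, initial fluorescence not abnormally high, positive integrated signal ratio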;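 further: B-score derived from integrated fluorescence ratio over the kinetic read; more negative B-score means stronger inhibition of depolarization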
TRPC6 act – mouse TRPC6 channel activation; 0.13% of 310,000 active; HEK293-TRPC6 membrane potential dye fluorescence; hits give high values; AID 2550; B-score at 10 µM; Q61143;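 active means B-score of the integrated fluorescence ratio above library mean plus 3 SD, and starting fluorescence ratio within library mean plus 5 SD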;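 further: higher score means more depolarization so channel activation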
TRPC4 potent – allosterically enhances the mouse TRPC4 cation channel; Q9QUQ5; HEK293 TRPC4beta/mu-opioid, DAMGO EC20, Fluo-4 Ca2+ flux; hits give high values; B-score at 10 µM; 0.42% of 310,000 active; AID 2227;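 active means B-score of calcium response area above 5 SD of library B-scores, with initial fluorescence ratio within 5 SD of library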
Kir21 inh – Kir2.1 (mouse) channel inhibition; P35561; HEK293-Kir2.1, FluxOR thallium flux fluorescence; hits give low values; B-score at 10 µM; 0.85% of 310,000 active;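 active means fluorescence ratio B-score at or below minus 3 SD of library scores, with starting-brightness B-score within 2 SD, cut at about -4.2 in these data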;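 further: channel flux triggered by added potassium and thallium sulfate stimulus; B-score of peak minus minimum fluorescence over baseline after thallium stimulus; more negative B-score means stronger Kir2.1 block with less thallium influx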
Target sequence (P35561 whole entry, looked up): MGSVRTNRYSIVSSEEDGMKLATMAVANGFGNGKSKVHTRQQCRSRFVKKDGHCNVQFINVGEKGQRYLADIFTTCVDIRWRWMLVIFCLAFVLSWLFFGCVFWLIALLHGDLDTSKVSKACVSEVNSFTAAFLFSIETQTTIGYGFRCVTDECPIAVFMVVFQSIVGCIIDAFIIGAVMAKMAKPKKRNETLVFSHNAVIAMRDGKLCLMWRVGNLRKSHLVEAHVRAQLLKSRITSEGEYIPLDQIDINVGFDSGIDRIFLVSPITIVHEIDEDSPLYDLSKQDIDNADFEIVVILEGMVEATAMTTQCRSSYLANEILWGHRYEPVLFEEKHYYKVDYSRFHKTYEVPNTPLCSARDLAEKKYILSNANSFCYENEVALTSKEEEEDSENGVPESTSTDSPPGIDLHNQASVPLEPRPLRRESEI
TRPC4 inh – blocks the mouse TRPC4 cation channel; B-score at 10 µM; HEK293 TRPC4beta/mu-opioid, DAMGO-evoked Fluo4 calcium flux; hits give low values; 0.39% of 300,000 active; AID 2247; Q9QUQ5;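 active means B-score over 3 SD under the library average, no early fluorescence shift, positive overall ratio signal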
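Assay system: Stable TRPC4beta/mu-opioid receptor HEK293 cells | Reagent: DAMGO in two steps, submaximal then maximal | Compound dosing: Single concentration per test compound | Signal: Fluo4 Ca2+ flux fluorescence | Evaluation: Per-well B score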
Numbers stand for hits; n = inactive; x = not tested or not shown.

SMILES	TRPC4 agonist	TRPC6 inhibitor	TRPC6 act	TRPC4 potent	Kir21 inh	TRPC4 inh
CN(CCc1ccccn1)C(=O)CC1C(=O)NCCN1Cc1ccccc1C(F)(F)F (centres undefined)	131	n	n	n	n	n
C(=N\Nc1ncnc2sc3c(c12)CCC3)/c1ccncc1	n	n	n	n	n	n
O=C1/C(=C/c2ccc([N+](=O)[O-])cc2)C=C(c2ccccc2)N1c1ccc(O)cc1	n	-5.2	n	n	n	n
Cc1ccc(C)c(CSc2nnc(CCN)o2)c1	81	n	n	n	n	n
O=[N+]([O-])c1ccc2nc(SCc3cn4ccccc4n3)[nH]c2c1	n	n	n	n	n	n
Cc1ccc(SCCOCCN2CCc3ccccc3C2)cc1	n	n	n	n	-4.62	n
CN(C)CCCN(C(=O)c1ccc(S(=O)(=O)N2CCOCC2)cc1)c1nc2ccc(F)cc2s1	57	n	n	n	n	n
CN(C)CCCNc1cc(C(C)(C)C)nc2c(-c3ccccc3)cnn12	n	n	n	n	-4.85	n
CCc1ccc(N/C(SC)=C(/C#N)C(N)=O)cc1	n	n	n	n	n	n
COCCNC(=O)C(c1ccco1)N(C(=O)Cn1nnc2ccccc21)c1cc(C)ccc1C (centres undefined)	n	n	n	n	n	n
COc1ccccc1CNC(=O)CN1C(=O)c2cccc(N)c2C1=O	n	n	n	n	n	n
c1ccc2c(N3CCCCC3)nc(N3CCOCC3)nc2c1	n	n	n	n	n	-9
COCc1ccc(CN2CCCC(C(=O)Nc3ccccc3-c3ccc(OC)cc3)C2)o1 (centres undefined)	n	n	n	n	n	n
Cc1c(CN2CCC(n3nccc3NC(=O)C3CC3)CC2)[nH]c2ccccc12	64	n	n	n	n	n
CCOc1ccc(C2=C(C=C(C#N)C#N)C(c3ccccc3)c3ccccc3O2)cc1 (centres undefined)	n	n	n	n	n	n
COc1ccc(N/C(C)=C2/C(=O)C(=O)N(CCO)C2c2ccc([N+](=O)[O-])cc2)cc1 (centres undefined)	n	n	n	137	n	n
COc1ccc(CNCCC(c2ccccc2)C2CCOC(C)(C)C2)cc1 (centres undefined)	60	n	n	n	n	n
CC1CN(C(=O)c2ccc(NS(=O)(=O)c3cccc(Cl)c3)cc2)CC(C)O1 (centres undefined)	n	n	n	n	n	n
CCCN(CCC)CCNC(=O)C1CC(=O)N(c2ccc(OC)cc2)C1c1ccc(OC)cc1 (centres undefined)	43	n	n	n	n	n
Cc1noc(C)c1CCC(=O)NC1CCCN(Cc2ccc(CC(C)C)cc2)C1 (centres undefined)	101	n	n	n	n	n
Cn1c(NCc2ccccc2O)nc2ccccc21	n	n	n	n	n	-6
Cc1nnc(N)nc1C	n	n	n	n	n	n
Cc1cc(C)c(OCCOCCN2CCN(C)CC2)c(Cl)c1	n	n	n	n	n	n
Cc1ccc(-n2cc(CNCC3CC(=O)N(C4CC4)C3)c(-c3cccc(C)c3)n2)cc1 (centres undefined)	153	n	n	n	n	n
Cc1ccc(-n2nnnc2C(Cl)c2nnnn2-c2ccc(C)cc2)cc1	n	n	n	n	-12	n
SMILES	TRPC4 agonist	TRPC6 inhibitor	TRPC6 act	TRPC4 potent	Kir21 inh	TRPC4 inh
COc1ccccc1/C=C/C1(C(=O)NC2CCCC2)CC(=O)N1c1ccc(C)cc1 (centres undefined)	n	n	n	n	n	n
CC1CCCC(C)N1C(=O)CSCc1ccc(Cl)cc1 (centres undefined)	n	n	n	n	-4.94	n
O=C(NCCCn1ccnc1)c1ccccc1NS(=O)(=O)c1ccc(F)c(F)c1	n	n	n	n	n	n
Cc1c(C(=O)c2ccc(Cl)cc2[N+](=O)[O-])c2ccccn2c1CCC#N	n	n	n	14	n	n
CCCCN1/C(=C/c2ccc3ccccc3[n+]2CC)Sc2ccccc21	204	n	n	n	n	n
COc1cccc(NC(=O)c2ccc(NCCCN3CC(C)CC(C)C3)c([N+](=O)[O-])c2)c1 (centres undefined)	n	n	n	14	n	n
O=C(Nc1nnc(-c2cccs2)o1)c1cccc(C(F)(F)F)c1	127	n	n	n	n	n
COc1cc(CN(C)CCc2ccccc2)ccc1OCc1ccccc1	n	n	n	n	-7.62	n
Cc1ccc(C(CCN(Cc2ccccc2)C(=O)c2ccco2)c2ccco2)cc1 (centres undefined)	n	n	n	n	n	n
COC(=O)c1cc(C(=O)c2ccc(C(C)(C)C)cc2)c[nH]1	n	n	n	10	n	n
Cc1ccccc1-c1nc(CS(=O)(=O)CC(=O)NCCCN2CC(C)CC(C)C2)c(C)o1 (centres undefined)	66	n	n	n	n	n
COc1ccc(S(=O)(=O)Nc2cccc(F)c2)cc1C	n	n	n	n	n	n
CN(C)CCCNC(=O)c1ccc(-c2nc(-c3ccc(Cl)cc3)cs2)cc1	n	n	n	n	-4.7	n
O=C(Nc1nc2c(ccc3ccccc32)s1)c1ccco1	n	n	n	n	n	n
CCN(CC)CCNC(=O)c1cc(-c2cccnc2)nc2ccc(S(=O)(=O)N3CCC(C)CC3)cc12	n	n	n	n	-5.7	n
O=C(c1ccc(OC2CCN(Cc3ccccc3C(F)(F)F)CC2)cc1)N1CCCCC1	n	n	n	n	n	n
CCN1CCN(c2c(Cl)cccc2NC(=O)c2ccc([N+](=O)[O-])o2)CC1	n	-8.7	n	n	n	n
Clc1ccc(OCCN2CCCCC2)cc1Cl	n	n	n	26	n	n
Cc1oc(-c2ccoc2)nc1CN(Cc1ccccc1)CC1CC1	n	n	n	n	n	-9
C=CCn1c(SCCN2CCCCC2)nc2c1c(=O)[nH]c(=O)n2C	n	n	n	40	n	n
CCOC(=O)c1c(C)[nH]c(C)c1C(=O)CSc1nc2ccccc2n1CC	n	n	n	n	-5.3	n
Cc1sc2ncnc(NCC(O)c3ccccc3)c2c1C (centres undefined)	n	n	n	n	n	n
CC1C(=O)N2CCCc3cc(S(=O)(=O)N4CCN(c5ccccc5F)CC4)cc1c32 (centres undefined)	n	n	n	n	n	n
Nc1ccccc1Nc1c(F)c(F)nc(F)c1Cl	n	n	n	n	n	n
CCOC(CCn1c(SCC(=O)Nc2cc(C)on2)nc2ccccc2c1=O)OCC	n	n	n	n	n	n
Cc1cccc(C(=O)OC2CCCN(C)C2)c1C (centres undefined)	95	n	n	n	n	n
CCCCCn1c(CN2CCN(C(=O)OCC)CC2)nc2c1c(=O)n(C)c(=O)n2C	n	n	n	n	n	n
c1ccc(N2CCN(c3nc(NCc4ccco4)c4ccccc4n3)CC2)cc1	n	n	n	n	n	n

Screening data (PubChem)
